Laboratory results taken from ChEMBL document CHEMBL1154735, “A strategy to minimize reactive metabolite formation: discovery of (S)-4-(1-cyclopropyl-2-methoxyethyl)-6-[6-(difluoromethoxy)-2,5-dimethylpyridin-3-ylamino]-5-oxo-4,5-dihydropyrazine-2-carbonitrile as a potent, orally bioavailable corticotropin-releasing factor-1 receptor antagonist” (J Med Chem, 2009).

Tests used:
[1] = Cmax in Sprague-Dawley rat at 10 mg/kg, po dosed as aqueous suspension of Labrafil M 1944CS/DMAC/polysorbate 80, 85:10:5 (v/v) after 2 to 4 hrs by LC/MS/MS analysis; format: ADME, organism-based; design: dose 10 mg/kg, route oral; conditions: in vivo
[2] = molecular target: T1, Corticotropin-releasing factor receptor 1 (Rattus norvegicus, UniProt P35353); experiment: Displacement of [125I]Tyr-o-CRF from CRF1 receptor in rat frontal cortex homogenate by binding titration assay; format: tissue-based
T1 sequence (P35353 whole entry): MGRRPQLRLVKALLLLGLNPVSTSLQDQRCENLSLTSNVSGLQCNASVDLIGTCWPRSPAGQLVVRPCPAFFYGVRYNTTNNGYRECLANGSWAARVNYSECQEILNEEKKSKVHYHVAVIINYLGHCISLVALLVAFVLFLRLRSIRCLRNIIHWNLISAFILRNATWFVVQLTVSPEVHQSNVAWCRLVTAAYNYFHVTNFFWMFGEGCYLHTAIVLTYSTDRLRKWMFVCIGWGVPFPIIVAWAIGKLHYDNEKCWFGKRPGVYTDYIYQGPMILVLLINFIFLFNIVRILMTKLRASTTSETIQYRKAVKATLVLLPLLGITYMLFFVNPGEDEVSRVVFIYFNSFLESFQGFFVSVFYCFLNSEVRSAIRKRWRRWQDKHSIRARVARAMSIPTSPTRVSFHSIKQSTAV

[3] = Half life in Beagle dog at 2 mg/kg, iv by LC/MS/MS analysis; format: ADME, organism-based, Canis lupus familiaris; design: dose 2 mg/kg, route intravenous; conditions: in vivo
Summary of the method: (§1)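 Male beagle dogs (n = 4), 2 mg/kg iv in propylene glycol:ethanol 90:10 (v/v), 1 mL/kg infused over 5 min at 0.2 mL/kg/min; femoral vein blood at 0.17–24 h; plasma frozen at –20 °C, analysed by LC/MS/MS.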

[4] = Oral bioavailability in Beagle dog at 2 mg/kg dosed as aqueous suspension of 1% polysorbate 80 in 0.5% methylcellulose after 0.25 to 24 hrs by LC/MS/MS analysis; format: ADME, organism-based, Canis lupus familiaris; conditions: in vivo
Rattus norvegicus [5] = experiment: Toxicity in Sprague-Dawley rat at 20 mg/kg after 2 weeks; format: organism-based; design: dose 20 mg/kg; conditions: in vivo, 336 h
[6] = Volume of distribution at steady state in Beagle dog at 2 mg/kg, iv after 0.17 to 24 hrs by LC/MS/MS analysis; format: ADME, organism-based, Canis lupus familiaris; design: dose 2 mg/kg, route intravenous; conditions: in vivo, read-out: Vdss
Summary of the method: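 Male beagle dogs (n = 4) given 2 mg/kg iv in propylene glycol:ethanol 90:10 (v/v), 1 mL/kg infused over 5 min at 0.2 mL/kg/min. Plasma stored at –20 °C and analysed by LC/MS/MS after acetonitrile precipitation.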

[7] = Oral bioavailability in Sprague-Dawley rat at 10 mg/kg dosed as aqueous suspension of 1% polysorbate 80 in 0.5% methylcellulose after 0.25 to 24 hrs by LC/MS/MS analysis; format: ADME, organism-based; conditions: in vivo
[8] = Clearance in Beagle dog at 2 mg/kg, iv after 0.17 to 24 hrs by LC/MS/MS analysis; format: ADME, organism-based, Canis lupus familiaris; design: dose 2 mg/kg, route intravenous; conditions: in vivo; summary of the method: as §1
[9] = Cmax in Beagle dog at 2 mg/kg, po dosed as aqueous suspension of 1% polysorbate 80 in 0.5% methylcellulose after 2 to 4 hrs by LC/MS/MS analysis; format: ADME, organism-based, Canis lupus familiaris; design: dose 2 mg/kg, route oral; conditions: in vivo
[10] = molecular target: T2, Corticotropin-releasing factor receptor 1 (Homo sapiens, UniProt P34998); experiment: (§2) Antagonist activity at CRF1 receptor in human Y79 cells assessed as inhibition of CRF-stimulated cAMP production after 30 mins by HTRF analysis; format: functional, cell-based
T2 sequence (P34998 whole entry): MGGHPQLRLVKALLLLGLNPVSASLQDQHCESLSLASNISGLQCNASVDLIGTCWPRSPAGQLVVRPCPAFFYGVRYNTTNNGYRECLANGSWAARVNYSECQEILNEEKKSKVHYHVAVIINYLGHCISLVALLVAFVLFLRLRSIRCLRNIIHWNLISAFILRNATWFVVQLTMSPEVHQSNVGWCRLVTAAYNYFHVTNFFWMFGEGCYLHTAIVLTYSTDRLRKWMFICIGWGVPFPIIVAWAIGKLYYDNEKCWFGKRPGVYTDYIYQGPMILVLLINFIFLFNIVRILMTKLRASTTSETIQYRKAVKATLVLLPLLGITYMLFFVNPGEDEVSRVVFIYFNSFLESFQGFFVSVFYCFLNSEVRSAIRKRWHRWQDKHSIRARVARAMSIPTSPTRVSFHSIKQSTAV

[11] = molecular target: T3, Corticotropin-releasing factor receptor 1 (Homo sapiens) (UniProt P34998); experiment: as §2; format: functional, cell-based
T3 sequence (whole entry): T2 sequence (P34998 whole entry)

Rattus norvegicus [12] = experiment: Plasma free concentration in Sprague-Dawley rat at 1.8 mg/kg, po after 1 to 3 hrs by LC/MS/MS analysis; format: ADME, organism-based; design: dose 1.8 mg/kg, route oral; conditions: in vivo
Rattus norvegicus [13] = experiment: Total plasma concentration in Sprague-Dawley rat at 1 mg/kg, po after 1 to 3 hrs by LC/MS/MS analysis; format: ADME, organism-based; design: dose 1 mg/kg, route oral; conditions: in vivo
Rattus norvegicus [14] = experiment: Ex vivo receptor occupancy of CRF1 receptor in Sprague-Dawley rat brain parietal assessed as inhibition of [125I]sauvagine binding at 3 mg/kg, po after 90 mins by autoradiography; format: functional; conditions: 1.5 h
Rattus norvegicus [15] = experiment: Ex vivo receptor occupancy of CRF1 receptor in po dosed Sprague-Dawley rat brain parietal assessed as inhibition of [125I]sauvagine binding after 90 mins by autoradiography; format: functional, organism-based
[16] = Metabolic stability in NADPH-fortified rat liver microsomes assessed as parent compound remaining at 10 uM after 30 mins by HPLC/UV/MS analysis; format: ADME, Microsome; conditions: read-out: Stability
Summary of the method: (§3)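 Pooled rat or human liver microsomes 1 mg/mL, 10 μM substrate, 100 mM potassium phosphate pH 7.4, 37 °C, started with NADPH-regenerating system (1.3 mM NADP+, 3.3 mM glucose-6-phosphate, 3.3 mM MgCl2, 0.5 U/mL G6PDH); GSH 5 mM in trapping runs. Sampled 0 and 30 min, acetonitrile quench; abundance as UV peak area (330–340 nm) fraction of all drug-related components by HPLC/UV/MS.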

Rattus norvegicus [17] = experiment: Plasma free concentration in Sprague-Dawley rat at 0.56 mg/kg, po after 1 to 3 hrs by LC/MS/MS analysis; format: ADME, organism-based; design: dose 0.56 mg/kg, route oral; conditions: in vivo
[18] = Cmax in Sprague-Dawley rat at 10 mg/kg, po dosed as aqueous suspension of 1% polysorbate 80 in 0.5% methylcellulose after 2 to 4 hrs by LC/MS/MS analysis; format: ADME, organism-based; design: dose 10 mg/kg, route oral; conditions: in vivo
Rattus norvegicus [19] = experiment: Total plasma concentration in Sprague-Dawley rat at 3 mg/kg, po after 1 to 3 hrs by LC/MS/MS analysis; format: ADME, organism-based; design: dose 3 mg/kg, route oral; conditions: in vivo
[20] = Metabolic stability in NADPH-fortified human liver microsomes assessed as parent compound remaining at 10 uM after 30 mins by HPLC/UV/MS analysis; format: ADME, Microsome; conditions: read-out: Stability; summary of the method: as §3
Rattus norvegicus [21] = experiment: Total plasma concentration in Sprague-Dawley rat at 0.56 mg/kg, po after 1 to 3 hrs by LC/MS/MS analysis; format: ADME, organism-based; design: dose 0.56 mg/kg, route oral; conditions: in vivo
[22] = Dissociation constant, pKa by spectrophotometric titration method; format: physicochemical
Summary of the method: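 Spectrophotometric titration over pH 2–11 in varying acetonitrile/water mixtures, extrapolated to 0% cosolvent.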

Cmax [1]: 1600 nM
IC50 [2]: 0.86 nM
half-life [3]: 30 h
bioavailability [4]: 53%
Vd [6]: 13 L/kg
bioavailability [7]: 31%
clearance [8]: 7.3 mL/min/kg
Cmax [9]: 880 nM
IC50 [10]: 1.9 nM
inhibition [11]: Dose-dependent effect
Cp(f) (Rattus norvegicus [12]): 2.9 nM
concentration (Rattus norvegicus [13]): 45 nM
Activity (Rattus norvegicus [15]): Dose-dependent effect
remaining at 0.5 h, 10 µM [16]: 82%
Cp(f) (Rattus norvegicus [17]): 0.84 nM
Cmax [18]: 860 nM
concentration (Rattus norvegicus [19]): 140 nM
remaining at 0.5 h, 10 µM [20]: 56%
concentration (Rattus norvegicus [21]): 24 nM
pKa [22]: < 2
SMILES: COC[C@H](C1CC1)n1cc(C#N)nc(Nc2cc(C)c(OC(F)F)nc2C)c1=O
Activity (Rattus norvegicus [5]): Non-toxic
inhibition in vivo at 3 mg/kg (Rattus norvegicus [14]): 80%
